One assay has as its system HepG-2 cells. Briefly: Cytotoxicity, Sulforhodamine-B. The class given is cell-based, human. The following applies: Homo sapiens.
The next assay deals with HCT-116 cells. Briefly: Cytotoxicity, Sulforhodamine-B. It counts as cell-based. The settings on record: Homo sapiens, HCT-116, 48 h, read-out: IC50 HCT-116. An outline of the steps: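 SRB viability: cells seeded at 5 × 10^4–10^5/well and left to attach 24 h. Test compound (DMSO, diluted in saline) at 0.001–100 µM for 48 h, four wells per concentration; vehicle-only controls. Fixed cold 50% TCA 1 h at 4 °C, stained 0.4% SRB in 1% acetic acid 30 min, dye solubilised in 10 mM tris base pH 10.5, OD 564 nm. Survival fraction = OD treated/OD control; IC50 from survival-concentration plot; repeated three times.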

The target in a further assay is VEGFR-2 (Homo sapiens, UniProt P35968). Briefly: biochemical. It counts as biochemical.
Chain of VEGFR-2 (P35968 20-1356): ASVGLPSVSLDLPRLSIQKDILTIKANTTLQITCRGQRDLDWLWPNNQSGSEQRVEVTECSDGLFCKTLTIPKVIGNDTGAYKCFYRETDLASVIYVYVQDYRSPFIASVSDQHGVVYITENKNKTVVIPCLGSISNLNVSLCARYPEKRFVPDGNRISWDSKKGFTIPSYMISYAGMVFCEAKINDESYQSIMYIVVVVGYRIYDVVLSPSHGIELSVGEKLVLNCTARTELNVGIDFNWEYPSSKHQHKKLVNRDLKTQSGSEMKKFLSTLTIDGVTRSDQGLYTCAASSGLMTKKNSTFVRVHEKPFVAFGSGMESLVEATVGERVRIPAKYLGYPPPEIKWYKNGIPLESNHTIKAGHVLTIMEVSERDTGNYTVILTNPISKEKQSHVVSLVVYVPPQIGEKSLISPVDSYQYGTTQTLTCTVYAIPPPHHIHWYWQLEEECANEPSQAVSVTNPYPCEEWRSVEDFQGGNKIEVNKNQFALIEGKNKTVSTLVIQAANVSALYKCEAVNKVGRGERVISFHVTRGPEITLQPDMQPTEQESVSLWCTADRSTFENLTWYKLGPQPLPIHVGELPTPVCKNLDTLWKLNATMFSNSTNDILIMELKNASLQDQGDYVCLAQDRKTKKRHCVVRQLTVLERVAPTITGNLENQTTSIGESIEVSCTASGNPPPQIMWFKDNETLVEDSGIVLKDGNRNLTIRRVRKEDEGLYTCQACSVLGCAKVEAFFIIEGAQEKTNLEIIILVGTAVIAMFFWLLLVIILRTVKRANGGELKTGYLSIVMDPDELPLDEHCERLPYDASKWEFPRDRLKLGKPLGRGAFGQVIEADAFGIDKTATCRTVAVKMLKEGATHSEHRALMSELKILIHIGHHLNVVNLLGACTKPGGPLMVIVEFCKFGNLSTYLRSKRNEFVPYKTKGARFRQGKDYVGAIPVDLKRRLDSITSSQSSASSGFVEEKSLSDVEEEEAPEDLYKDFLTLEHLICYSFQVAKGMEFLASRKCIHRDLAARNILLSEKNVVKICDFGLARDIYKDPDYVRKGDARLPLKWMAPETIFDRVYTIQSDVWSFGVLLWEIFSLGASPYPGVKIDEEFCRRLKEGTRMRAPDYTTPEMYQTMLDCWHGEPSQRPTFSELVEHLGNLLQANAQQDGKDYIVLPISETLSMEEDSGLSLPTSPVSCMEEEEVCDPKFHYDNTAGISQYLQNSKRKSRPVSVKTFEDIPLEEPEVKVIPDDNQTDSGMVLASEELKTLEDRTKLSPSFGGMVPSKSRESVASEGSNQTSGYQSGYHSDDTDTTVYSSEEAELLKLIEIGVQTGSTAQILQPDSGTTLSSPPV
The mark [1] stands for this setting: HepG2, 48 h, read-out: IC50 HepG-2.
Setting [2] is: HepG2, read-out: Experimental cytotoxicity pIC50 (converted).

This is an account of results in PMC6136361 (Journal of Enzyme Inhibition and Medicinal Chemistry, 2018).

Where two headings read alike, the source gives them in different places.

For `COc1ccc(C=NNC(=O)c2sc(Nc3ccccc3)c(C(=O)Nc3ccc(OC)cc3)c2NC(C)=O)cc1` [Compound 20, 4-Acetamido-5-[2-(4-methoxybenzylidene)hydrazinocarbonyl] -N-(4-methoxyphenyl)-2-(phenylamino)thiophene-3-carboxamide], the IC50 in the assay with HepG-2 cells (setting [1]) was 4.96 ± 0.45 µM; in the assay on HepG-2 cells (setting [2]), 8.7 µM; with HepG-2 cells (HepG2, read-out: HepG-2 IC50), 4.96 µM; in the assay on HCT-116 cells, 3.12 ± 0.31 µM; on VEGFR-2 it was 1.71 ± 0.21 µM.

`COc1ccc(NC(=O)c2c(Nc3ccccc3)sc(C(=O)NN=Cc3ccc(Cl)cc3)c2NC(C)=O)cc1` [Compound 17, 4-Acetamido-5-[2-(4-chlorobenzylidene)hydrazinocarbonyl]-N-(4-methoxyphenyl)-2-phenylaminothiophene-3-carboxamide]: the IC50 was 9.5 ± 0.86 µM with HepG-2 cells (setting [1]); 9.5 µM in the assay with HepG-2 cells (setting [2]); 9.5 µM in the assay on HepG-2 cells (HepG2, read-out: HepG-2 IC50); 9.24 ± 1.02 µM in the assay on HCT-116 cells; 5.91 ± 0.23 µM on VEGFR-2.

Turning to `COc1ccc(NC(=O)c2c(Nc3ccccc3)sc(C#N)c2NC(=O)CNc2ccc([N+](=O)[O-])cc2)cc1` [Compound 10, 5-Cyano-N-(4-methoxyphenyl)-4-[2-(4-nitrophenyl)aminoacetamido]-2-phenylaminothiophene-3-carboxamide], the IC50 is 9.71 ± 0.86 µM in the assay with HepG-2 cells (setting [1]); 9.7 µM in the assay with HepG-2 cells (setting [2]); 9.71 µM with HepG-2 cells (HepG2, read-out: HepG-2 IC50); 5.12 ± 0.42 µM with HCT-116 cells; 3.92 ± 0.16 µM at VEGFR-2.

For the compound `COc1ccc(NC(=O)c2c(Nc3ccccc3)sc(C#N)c2NC(=O)CNc2ccc(Br)cc2)cc1` [Compound 6, 4-[2-(4-Bromophenyl)amino-acetamido]-5-cyano-N-(4-methoxyphenyl)-2-phenylaminothiophene-3-carboxamide], the IC50 in the assay on HepG-2 cells (setting [1]) was 3.51 ± 0.22 µM; in the assay on HepG-2 cells (setting [2]), 3.5 µM; in the assay on HepG-2 cells (HepG2, read-out: HepG-2 IC50), 3.51 µM; with HCT-116 cells, 3.13 ± 0.21 µM; against VEGFR-2 it was 0.93 ± 0.19 µM.

Take `COc1ccc(NC(=O)c2c(Nc3ccccc3)sc(C(=O)NN=Cc3cc(OC)c(OC)c(OC)c3)c2NC(C)=O)cc1` [Compound 23, 4-Acetamido-N-(p-methoxyphenyl)-2-phenylamino-5-[2-(3,4,5-trimethoxybenzylidene)hydrazinocarbonyl]thiophene-3-carboxamide]: the IC50 in the assay with HepG-2 cells (setting [1]) was 10.82 ± 0.065 µM; with HepG-2 cells (setting [2]), 5.1 µM; in the assay on HepG-2 cells (HepG2, read-out: HepG-2 IC50), 10.8 µM; in the assay on HCT-116 cells, 6.46 ± 0.49 µM; against VEGFR-2 it was 5.21 ± 0.32 µM.
